Data: ChEMBL document CHEMBL1143758, “Antitumor studies. part 3: design, synthesis, antitumor activity, and molecular docking study of novel 2-methylthio-, 2-amino-, and 2-(N-substituted amino)-10-alkyl-2-deoxo-5-deazaflavins” (Bioorg Med Chem, 2007)
≈ marks a conversion by molar mass, not a printed value.

Key:
CCRF-HSB-2 = assay: Antitumor activity against human CCRF-HSB2 cells by modified MTT assay; type: functional, cell-based
KB = assay: Antitumor activity against human KB cells by modified MTT assay; type: functional, cell-based
Human alphaherpesvirus 1 = assay: Antiviral activity against HSV1 in HELF cells assessed as reduction of virus plaque formation; type: functional; conditions: Human alphaherpesvirus 1, HELF; read-out: ED50 (the source's name)
Method in brief: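 In vitro plaque-reduction test against HSV-1, run with an acyclovir positive control. The value is reported as ED50, the minimum concentration that reduces virus plaque formation by 50%.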

IC50 (CCRF-HSB-2) [mg/L]	IC50 (KB) [mg/L]	EC50 (Human alphaherpesvirus 1) [mg/L]	Structure (SMILES)
35.6 (≈ 125 µM)	23.6 (≈ 83 µM)		COc1ccc2c(c1)cc1c(=O)nc(N(C)C)nc-1n2C
46.4 (≈ 161 µM)	58.5 (≈ 203 µM)		CN(C)c1nc2n(C)c3ccc(Cl)cc3cc-2c(=O)n1
14.3 (≈ 59.5 µM)	44.5 (≈ 185 µM)		Cc1ccc2c(c1)cc1c(=O)nc(N)nc-1n2C
34.9 (≈ 123 µM)	34.3 (≈ 121 µM)		CN(CCO)c1nc2n(C)c3ccccc3cc-2c(=O)n1
26.3 (≈ 88.2 µM)	23.5 (≈ 78.8 µM)		CCn1c2nc(N(C)CCO)nc(=O)c-2cc2ccccc21
9.5 (≈ 30.4 µM)	25.1 (≈ 80.4 µM)		CCn1c2nc(N(C)CCO)nc(=O)c-2cc2cc(C)ccc21
39 (≈ 124 µM)	36 (≈ 115 µM)		COc1ccc2cc3c(=O)nc(N(C)CCO)nc-3n(C)c2c1
7.07 (≈ 26.1 µM)	5.42 (≈ 20 µM)	20 (≈ 73.7 µM)	CCn1c2nc(SC)nc(=O)c-2cc2ccccc21
27.7 (≈ 85.4 µM)	50.8 (≈ 157 µM)		CCn1c2nc(N3CCOCC3)nc(=O)c-2cc2cc(C)ccc21
1.82 (≈ 6.38 µM)	1.73 (≈ 6.06 µM)	4 (≈ 14 µM)	CCn1c2nc(SC)nc(=O)c-2cc2cc(C)ccc21
1.96 (≈ 7.3 µM)	3.96 (≈ 14.8 µM)		CCn1c2nc(N(C)C)nc(=O)c-2cc2ccccc21
16.4 (≈ 61.1 µM)	24.8 (≈ 92.4 µM)		Cc1ccc2c(c1)cc1c(=O)nc(N(C)C)nc-1n2C
11.3 (≈ 39.7 µM)	14 (≈ 49.2 µM)		CCn1c2nc(NCCO)nc(=O)c-2cc2ccccc21
1.64 (≈ 6.83 µM)	1 (≈ 4.16 µM)	4 (≈ 16.6 µM)	CCn1c2nc(N)nc(=O)c-2cc2ccccc21
9.57 (≈ 35.3 µM)	9.27 (≈ 34.2 µM)		CSc1nc2n(C)c3ccc(C)cc3cc-2c(=O)n1

Second part, the compound before the results:

Structure (SMILES)	IC50 (CCRF-HSB-2) [mg/L]	IC50 (KB) [mg/L]	EC50 (Human alphaherpesvirus 1) [mg/L]
CSc1nc2n(C)c3cc(C)c(C)cc3cc-2c(=O)n1	7.06 (≈ 24.7 µM)	11.4 (≈ 39.9 µM)	
COc1ccc(OC)c2c1cc1c(=O)nc(SC)nc-1n2C	4.84 (≈ 15.3 µM)	8.75 (≈ 27.6 µM)	20 (≈ 63 µM)
CN(C)c1nc2n(C)c3ccccc3cc-2c(=O)n1	22.6 (≈ 88.9 µM)	20.1 (≈ 79 µM)	
Cn1c2nc(N)nc(=O)c-2cc2ccccc21	13.7 (≈ 60.6 µM)	17.9 (≈ 79.1 µM)	
CCCCNc1nc2n(C)c3ccccc3cc-2c(=O)n1	6.04 (≈ 21.4 µM)	7.31 (≈ 25.9 µM)	
Cn1c2nc(N3CCCCC3)nc(=O)c-2cc2ccccc21	24.7 (≈ 83.9 µM)	32 (≈ 109 µM)	
Cn1c2nc(N3CCOCC3)nc(=O)c-2cc2ccccc21	> 100	68.1 (≈ 230 µM)	
CN1CCN(c2nc3n(C)c4ccccc4cc-3c(=O)n2)CC1	5.9 (≈ 19.1 µM)	8.44 (≈ 27.3 µM)	
COc1ccc2c(c1)cc1c(=O)nc(N3CCOCC3)nc-1n2C	24.5 (≈ 75.1 µM)	38.3 (≈ 117 µM)	
Cc1ccc2c(c1)cc1c(=O)nc(N3CCCCC3)nc-1n2C	25.2 (≈ 81.7 µM)	32.7 (≈ 106 µM)	
CSc1nc2n(C)c3c(C)cccc3cc-2c(=O)n1	15.3 (≈ 56.4 µM)	12 (≈ 44.2 µM)	
COc1ccc2cc3c(=O)nc(SC)nc-3n(C)c2c1	5.92 (≈ 20.6 µM)	7.69 (≈ 26.8 µM)	
CSc1nc2n(C)c3ccc(Cl)cc3cc-2c(=O)n1	9.87 (≈ 33.8 µM)	21.5 (≈ 73.7 µM)	
CN1CCN(c2nc3n(C)c4ccc(Cl)cc4cc-3c(=O)n2)CC1	7.4 (≈ 21.5 µM)	16.6 (≈ 48.3 µM)	
Cc1cc2cc3c(=O)nc(N4CCOCC4)nc-3n(C)c2cc1C	6 (≈ 18.5 µM)	8.8 (≈ 27.1 µM)	
COc1ccc2c(c1)cc1c(=O)nc(N3CCN(C)CC3)nc-1n2C	12.6 (≈ 37.1 µM)	27 (≈ 79.6 µM)	
CCCCCCCCNc1nc2n(C)c3ccccc3cc-2c(=O)n1	8.9 (≈ 26.3 µM)	7.9 (≈ 23.3 µM)	
CSc1nc2n(C)c3ccccc3cc-2c(=O)n1	1.91 (≈ 7.42 µM)	1.97 (≈ 7.66 µM)	0.8 (≈ 3.11 µM)
COc1ccc2c(c1)cc1c(=O)nc(SC)nc-1n2C	9.27 (≈ 32.3 µM)	9.82 (≈ 34.2 µM)	
Cn1c2nc(N3CCCCC3)nc(=O)c-2cc2cc(Cl)ccc21	69.4 (≈ 211 µM)	82.6 (≈ 251 µM)	
Cn1c2nc(N3CCOCC3)nc(=O)c-2cc2cc(Cl)ccc21	96.1 (≈ 291 µM)	52.7 (≈ 159 µM)	
COc1ccc2c(c1)cc1c(=O)[nH]c(=O)nc-1n2C	37.1 (≈ 144 µM)	10 (≈ 38.9 µM)	
